This sample holds only a part of the variants without activity.
B1: tRNA (parent)
chain: GUUCCGUUGGCGUAAUGGUAACGCGUCUCCCUCCUAAGGAGAAGACUGCGGGUUCGAGUCCCGUACGGAACG

Variants of: B1
Experiment: yeast fitness relative to wild type (ratio to wild type); higher = fitter; tRNA-Arg(CCU), competitive growth, 37 C, YPD
Procedure, shortened: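 A pool of Saccharomyces cerevisiae strains, each with a tRNA-Arg(CCU) gene variant at the native genomic locus, was competed in YPD at 37°C for 24 hours across six parallel replicates. The variants had been chemically synthesised at a 3% per-site mutation rate over 69 sites, and gene amplicons before and after competition were read by 100-nucleotide paired-end sequencing. Darwinian fitness relative to wild type rested on changes in genotype frequencies. Genotypes required ≥ 100 starting reads, and estimates < 0.5 were set to 0.5.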

Row | Variant | yeast fitness
1 | GUUCCGUUGGCGUAAAGGUAGCGCGUCUCCCUCUUAAGGAGAAGACUGCGGGUUCGAGUCCCGUACGGAACG [U16A A21G C34U] | ≤ 0.5
2 | GUUCCGUUGGCGUAAAGGUAAAGCGUCUCCCUCCUAAGGAGAAGACUGCGGGUUCGAGUCCCGUACGGAACG [U16A C22A] | 0.941
3 | GUUCCGUUGGCGUAAAGGUAAUGCGUCUCCCUCCUAAGGAGAAGACUGCGGGUUCGAGUCCCGUACGGAACG [U16A C22U] | 0.773
4 | GUUCCGUUGGCGUAAAGGUAAGGCGUCUCCCUCCUAAGGAGAAGACUGCGGGUUCGAGUCCCGUACGGAACG [U16A C22G] | 0.989
5 | GUUCCGUUGGCGUAUUGGUAACGCGACUCCAUCCUAAGGAGAAGACUGCGGGUUCGAGUCCCGUACGGAACG [A15U U26A C31A] | ≤ 0.5
6 | GUUCCGUUGGCGUAUUGGUAACGCGUCUCCCUCCAAAGGAGAUGAUUGCGGGUUCGAGUCCCGUACGGAACG [A15U U35A A43U C46U] | 0.695
7 | GUUCCGUUGGCGUAAAGGUAACGGGUCUCCCUCCUAAGGAGACGACUGCGGGUUCGAGUCCCGUACGGAACG [U16A C24G A43C] | 0.512
8 | GUUCCGUUGGCGUAAAGGUAACGCGUCUCCCUCCUAGGGAGAAAACUGCGGGUUCGAGUCCCGUACGGUACG [U16A A37G G44A A69U] | ≤ 0.5
9 | GUUCCGUUGGCGUAUUGGUAACGCGUCUCCCGCCUAAGGAGAAAACUGCAGGUACGAGUCCCGUACGGAACG [A15U U32G G44A G50A U54A] | ≤ 0.5
10 | GUUCCGUUGGCGUAAAGGUAUCGAGUCUCCCUCCUAAGGAGAAGACUGCGGAUUCGAGUCCCGUACGGAACG [U16A A21U C24A G52A] | ≤ 0.5
11 | GUUCCGUUGGCGUAAAGGUAACGCGUCUCCCUCCUAAGGGGAAGACUGCGGGUUCGAGUCCCGUACGGAACG [U16A A40G] | 0.913
12 | GUUCCGUUGGCGUAUUGGUAACGCGUCUCCCUCCUAAGGAGAAGACUGCGGGCUCGAGUCCCGUACGGAACG [A15U U53C] | 0.71
13 | GUUCCGUUGGCGUAUUGGUAACGCGUCUCCCUCCUAAGGAGAAGACUGCGGGGUCGAGUCCCGUACGGAACG [A15U U53G] | 0.539
14 | GUUCCGUUGGCGUAUUGGUAACGCGUCUCCCUCCUAAGGAGAAGACUGCGGGUUCGAGCCCAGUACGGAACG [A15U U59C C62A] | ≤ 0.5
15 | GUUCCGUUGGCGUAAAGGUUACGGGUCUCCCUGCUAAGGAGAAGACUGCGGGUUCGAGUCACGUACGGAACG [U16A A20U C24G C33G C61A] | ≤ 0.5
16 | GUUCCGUUGGCGUAAAGGUAUCGCGUCUCCCUCCUAAGGAGUAGACUGCGGGUUCGAGUCCCGUACGGAACG [U16A A21U A42U] | 0.591
17 | GUUCCGUUGGCGUAAAGGUAACGCGUCUCCCUCCUAAGGAGAUGACUGCGGGUUCGAGUCCGGUAAGGCACG [U16A A43U C62G C66A A69C] | ≤ 0.5
18 | GUUCCGUUGGCGUAAAGGUAACGCGUCUCCCUCCUAUGGAGAAGACUGCGGGUUCGAGUCCCGUACGGAACG [U16A A37U] | 0.739
19 | GUUCCGUUGGCGUAAAGGUAACGCGUCUCCCUCCUAGGGAGAAGACUGCGGGUUCGAGUCCCGUACGGAACG [U16A A37G] | 0.79

Row | Variant | yeast fitness
20 | GUUCCGUUGGCGUAUUGGUAACGCGUCACCCUCCUAAGGAGAAGACUGCGGGUUCGAGUCCCGUACGCAACG [A15U U28A G68C] | ≤ 0.5
21 | GUUCCGUUGGCGUAUUGGAGACGCGUCUCCCUCCUAAGGUGAUGACUGCGGGUUCGAGUCCCGUACGGAACG [A15U U19A A20G A40U A43U] | 0.542
22 | GUUCCGUUGGCGUAAAGGUAACGCGUCUCCCUCCUAAGGAGAAGACUGCGGGUUCGUGUCCCGUACGGUACG [U16A A57U A69U] | 0.526
23 | GUUCCGUUGGCGUAUUGGCAACGCGUCUCCCUCCUAAGGAGAAGACCGCGGGUUCGAGUCCCGUGCGCAACG [A15U U19C U47C A65G G68C] | ≤ 0.5
24 | GUUCCGUUGGCGUAAAGGUAAGGCGUCUCCCUCCUAAGGAGAAGACUGCGGGUUCGAGUCUCGUGCGGAACG [U16A C22G C61U A65G] | ≤ 0.5
25 | GUUCCGUUGGCGUAAAGGUAAUGCGCCUCCCUCCUAAGGAGAAGACUGCGGGUGCGAGUCCCGUGAGGAACG [U16A C22U U26C U54G A65G C66A] | ≤ 0.5
26 | GUUCCGUUGGCGUAAAGGUAACGCGUCUCCCUCCUAUGGAGAAGACUGCGGGUUCAAGUCCAGUACGGGACG [U16A A37U G56A C62A A69G] | ≤ 0.5
27 | GUUCCGUUGGCGUAUAGAUAACGCGUCUCCCUCCUAAGGAGAAGACUGCGGGUUCGAGUUCCGUACGGAACG [A15U U16A G18A C60U] | ≤ 0.5
28 | GUUCCGUUGGCGUAUUGGUAACGCGUCUCCCUCCUAAGGAGAAGACUGCGGGUUCGAGUCCCGCGCGGAACG [A15U U64C A65G] | 0.528
29 | GUUCCGUUGGCGUAAAGGUAACGCGUCUCCCUCCUAAGGAGAAGACUGCGGGUUCGAGUCCCGUACGGAUCG [U16A A70U] | 1.03
30 | GUUCCGUUGGCGUAAAGGUAACGCGUCUCCCUCCUAAGGAGAAGACUGCGGGUUCGAGUCCCGUACGGACCG [U16A A70C] | 0.897
31 | GUUCCGUUGGCGUAAAGGUUACGCGUCUCCCUCCCAAGCAGCAGACUACGGGUUCGAGUCCCGUACGGAACG [U16A A20U U35C G39C A42C G48A] | ≤ 0.5
32 | GUUCCGUUGGCGUAAAGGUGACGCGUUUCCCUCCUAAGGACAAGACUGCGGGUUUGAGUCCCGUACGGUACG [U16A A20G C27U G41C C55U A69U] | ≤ 0.5
33 | GUUCCGUUGGCGUAUAGGUAACGCGUGUCCCUCCUAAGGAGAAGACUGCGGGUUCGAGUCCCGUACGGAACG [A15U U16A C27G] | 0.59
34 | GUUCCGUUGGCGUAAAGGUUACGGGUCUCCAUGCUAAGGAGAAGACUGCGGGUUCGAGUCACGUACCGAACG [U16A A20U C24G C31A C33G C61A G67C] | ≤ 0.5
35 | GUUCCGUUGGCGUAAAGGUAGCGCGUCUCCCUCAUAAGGAGAAGACUGGGGGUUCGAGUCCUGUACGGAACG [U16A A21G C34A C49G C62U] | ≤ 0.5
36 | GUUCCGUUGGCGUAAAGGUAACGCGUCUCCCUCCUAAGGAGCAGACUGCGGGUUCGAGUCCCGUACGGAACG [U16A A42C] | 0.854
37 | GUUCCGUUGGCGUAUUGGUAACGCGUCUCCCUCCAAAGGAGAAGACUGCCGGUUCGAGUCCCGUCCGGAACG [A15U U35A G50C A65C] | ≤ 0.5
